# Hep lipid drop: hepatic lipid droplet formation modulation; AML12 mouse hepatocytes, oleate lipid droplets, BODIPY imaging; inhibition, % at 6.5 µM; 240,000 compounds, 0.4% hits; AID 1656;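 active means lipid droplet intensity inhibited by at least 50%, with more than 500 cells counted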
#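 Assay system: AML12 mouse liver cells | Compound dosing: One dose, 6.5 µM compound | Read-out basis: Droplet intensity reduction, % inhibition | Measured by: Fluorescence imaging, 20x objective, two fields per well | Schedule: Overnight treatment with compound plus oleate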
# Pf gamet viab: kills late stage P. falciparum gametocytes. inhibition, % at 10.9 µM. AID 743093. 150,000 compounds, 0.065% hits. P. falciparum stage V gametocytes, ATP luminescence, 24 h;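 active means inhibition above the mean plus 3 SD of compounds within the control limits, set per campaign, cut at about 38% in these data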;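 further: 0% = DMSO wells and 100% = medium only without gametocytes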
# Arbovirus anti: arbovirus infection inhibition; inhibition, % at 10 µM; 200,000 compounds, 0.37% hits; AID 1251; arbovirus infection cell-based antiviral screen; in the data active means inhibition above about 30%
# TNF death inh: blocks TNF-alpha induced death of Jurkat FADD-/- cells; Jurkat FADD-/- TNF necroptosis rescue, ATP luminescence, 24 h; 0 = TNF only, 100 = no-TNF cells; activation (protection from cell death), % at 10 µM; 220,000 compounds, 0.068% hits; AID 463075;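 active means activation, meaning protection from cell death, of at least 50% relative to plate controls; inactive means activation below 50%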;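 further: necroptosis triggered by 40 ng/mL TNF-alpha added together with compound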
# L929 necroptosis: L929 zVAD cell death inhibition; L929 zVAD necroptosis rescue, ATP luminescence, 24 h; with zVAD 60 µM; viability rescue, % at 10 µM; 220,000 compounds, 0.38% hits; AID 1377;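 active means activation, scaled between plate controls, above about 75%, limit read from the data; inactive means activation under that limit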;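 further: 0% = zVAD with DMSO and 100% = DMSO alone without zVAD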
# * hit, by the source's call; nt = not tested or not shown. The list is not random: actives were taken first. Their share in the collection is about 0.91%.
SMILES,Hep lipid drop,Pf gamet viab,Arbovirus anti,TNF death inh,L929 necroptosis
Cc1cccc2c1nc(-c1ccccc1)n1nnnc21,nt,-22,55*,0,1
COC(=O)[C@H](Cc1ccccc1)NC(=O)O[C@@H]1C(=O)c2cc(OC)ccc2O[C@H]1c1ccc(OC)c(Br)c1,6,nt,32*,-1,5
COc1ccc(/C(C)=N/NC(=S)NCCc2ccccc2)cc1,-15,39*,4,-5,0
COc1ccc(C)cc1N1C(=N)/C(=C2/Nc3ccccc3S2)C(c2ccccc2)C1=O (configuration not stated),18,nt,-32,-19,nt
CCOc1ccc(C2CC(=O)NC(SCC(=O)OC)=C2C#N)cc1 (configuration not stated),nt,nt,3,12,1
O=C(NNC(=O)c1ccc(NC(=O)c2ccccc2)cc1)c1ccc(F)cc1,6,nt,nt,nt,nt
COCC(=O)Nc1ccc(Br)cc1C,3,39*,-3,0,-1
CCCN(CCC)C(=O)CSc1nc2c(sc(=S)n2-c2ccc(OCC)cc2)c(=O)[nH]1,-2,4,42*,-1,6
COc1ccccc1-c1cc(C(=O)N2CCc3ccccc3C2)c2ccccc2n1,nt,nt,42*,-6,0
CCCCN(CC)C(=O)CSc1nc2c(sc(=S)n2-c2ccc(OCC)cc2)c(=O)[nH]1,1,7,47*,0,1
CCn1cc(/C=C/C(=O)Nc2ccn(Cc3c(F)c(F)cc(F)c3F)n2)cn1,-5,nt,-30,78*,1
O=S(=O)(Nc1cccc(-c2nc3cccnc3s2)c1)c1ccc2c(c1)OCCO2,3,nt,31*,0,1
Cc1nn(-c2ccccc2)c(N)c1N=Nc1ccc(Cl)cc1,7,14,-28,1,1
Cc1ccc(CNC(=O)CN(c2ccc(Cl)cc2)S(C)(=O)=O)cc1,0,-7,nt,nt,nt
COc1ccccc1NC(=O)C12CC3CC(C1)CC(c1ccc(C)cc1)(C3)C2,nt,1,32*,0,0
CCOc1ccc(CCNC(=O)C2CCN(S(=O)(=O)CC)CC2)cc1OCC,nt,nt,-1,-1,0
O=C(N/N=C/c1cn(-c2ccccc2)nc1-c1cc2ccccc2o1)c1c[nH]c2ccccc12,52*,18,-14,-2,3
COCCn1c(SC(C)C(=O)Nc2ncc(Cl)cc2Cl)nc2ccccc21 (configuration not stated),-6,-5,31*,-5,0
CC(=O)N1CC(C)Oc2ccc(S(=O)(=O)Nc3ccc(Cl)cn3)cc21 (configuration not stated),-6,nt,nt,nt,nt
COCC(C)n1c(SCc2nc3ccccc3c(=O)[nH]2)nc2ccccc2c1=O (configuration not stated),4,-31,45*,0,1
COc1cc2c(C(=O)O)c(C)n(CC(C)C)c2c2ccccc12,10,nt,54*,0,0
CCC(C)c1ccccc1NC(=O)COC(=O)c1ccc2[nH]c3c(c2c1)CCCC3 (configuration not stated),59*,-6,-4,0,2
O=[N+]([O-])c1cc(/C=N\Nc2nc(-c3ccccc3)cs2)ccc1O,-3,0,48*,0,2
O=[N+]([O-])c1ccc(NCCNCCOc2nonc2-c2ccccc2)c([N+](=O)[O-])c1,-14,nt,30*,1,0
CC(=O)c1cn(-c2ccc(Cl)cc2)c(=O)n(Cc2ccc(Br)cc2)c1=O,-14,16,5,1,3
SMILES,Hep lipid drop,Pf gamet viab,Arbovirus anti,TNF death inh,L929 necroptosis
N#Cc1c(C(F)(F)F)cc(-c2ccc(Cl)cc2)[nH]c1=O,-1,-15,43*,-3,0
Cc1cc(=O)oc2cc(OCc3ccc(C(=O)OCC(=O)Nc4ccc(N(C)C)cc4)cc3)ccc12,-1,1,5,-3,1
CC(=O)c1ccc(S(=O)(=O)Nc2ccc(N3CCOCC3)cc2)cc1,18,nt,nt,nt,nt
COc1ccc(CNC(=O)C/C(C)=N/NC(=O)Cc2ccc(OC)cc2)cc1,-9,nt,4,1,1
C=CCN(CC=C)C(=S)NC(=O)Cc1cccc2ccccc12,-2,18,56*,-3,-3
CCOC(=O)C1CCN(S(=O)(=O)c2cn(C)cn2)CC1,2,nt,nt,nt,nt
O=C(NC1=NCCS1)c1ccc(Cl)c(S(=O)(=O)N2CCCCC2)c1,15,nt,5,-1,-1
CCOc1ccc(C(=O)Nc2cc(NC(=O)c3ccc(OCC)c(Cl)c3)cc(C(=O)O)c2)cc1Cl,1,7,88*,0,0
O=C(c1ccc([N+](=O)[O-])cc1)N1CCSC1c1ccccc1Cl (configuration not stated),13,9,0,51*,-1
Cc1ccc(-c2nc3cccnc3s2)cc1NS(=O)(=O)c1ccc2c(c1)OCCO2,-2,nt,-14,1,2
NC(=O)c1ccccc1N/C=C/C(=O)c1ccccc1,-1,22,-2,-9,-2
O=C(C1COc2ccccc2O1)N1CCc2ccccc21 (configuration not stated),nt,nt,-3,89*,2
CCOC(=O)CC(=O)CSc1nc2c(sc(=S)n2-c2ccc(C)c(C)c2)c(=O)[nH]1,5,nt,nt,nt,nt
O=S(=O)(c1cccc2cccnc12)N1CCN(c2ccc(F)cc2)CC1,-3,nt,2,56*,4
CCCCN(C(=O)CCC(=O)Nc1cc(C)on1)C(C(=O)NC1CCCC1)c1ccccc1OCC (configuration not stated),-25,nt,nt,nt,nt
COc1ccc(C(=O)Nc2ccc(-c3ccc(C)o3)cc2)cc1S(=O)(=O)N1CCOCC1,0,nt,-3,-11,84*
O=C(c1ccc2oc(CCc3ccccc3)nc2c1)N1CCC(O)CC1,0,nt,nt,nt,nt
CCN(CC)CCCNC(=O)c1cn(CC)c2ccc(S(=O)(=O)N(C)C3CCCCC3)cc2c1=O,16,nt,nt,nt,nt
O=C(CSc1nc2ccsc2c(=O)n1Cc1ccccc1)NCc1ccco1,24,nt,1,1,1
Cc1ccc(C(=O)COC(=O)c2ccc(-c3cnc4ccccc4n3)cc2)cc1C,-34,-27,0,-1,49
CCOC(=O)[C@H]1[C@H]2COc3cc(OC)ccc3[C@@H]2N2C(=O)c3cc(C)ccc3NC(=O)[C@@]12C,nt,-14,nt,nt,nt
COc1ccc2cc(-c3cc(C(=O)O)c4ccccc4n3)ccc2c1,nt,nt,34*,-7,0
O=C(Nc1nc(-c2ccc(Cl)cc2Cl)cs1)C1CCCO1 (configuration not stated),54*,2,8,3,2
COc1ccc(CNC(=O)C/C(C)=N/NC(=O)C(c2ccccc2)c2ccccc2)cc1,nt,nt,-6,25,91*
CN(C)C(=O)COC(=O)c1ccccc1Nc1ccc(SC(F)F)cc1,35,-15,33*,4,2
COc1cccc(OC)c1C1=NC(C)(C)CO1,12,14,nt,-1,0

# Assay outcomes (PubChem)
